Screens (PubChem)
Shown are actives, neighbours in structure and some others; about 4% of the full set was active somewhere.
WT yeast gro inh: growth inhibition of WT yeast, mitochondrial fusion screen; mitochondrial fusion phenotypic screen, WT strain; inhibition, % at 10 µM; hit rate 2.1% among 190,000; in the data active = inhibition above about 58%; tested in S. cerevisiae
Pf gamet viab: inhibitors of late stage P. falciparum gametocyte viability. P. falciparum stage V gametocytes, ATP luminescence, 24 h. inhibition, % at 10.9 µM. hit rate 0.065% among 150,000;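 active = inhibition above the mean plus 3 SD of compounds within the control limits, set per campaign, cut at about 38% in these data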;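 note: 0% = DMSO wells and 100% = medium only without gametocytes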
Cl transport mod: KCC2 (human) Cl- transport modulation; B-score of Tl+ flux slope (higher = more flux/activation; lower = inhibition) at 10 µM; hit rate 2.2% among 190,000; AID 1456; Q9H2X9; KCC2 cells, thallium flux FluoZin-2 fluorescence;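 active = thallium flux slope and its plate-corrected score both differing from the plate sample mean at a set confidence after two filtering rounds, in either direction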;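 note: slope of fluorescence scaled to starting intensity during 10 to 20 s after thallium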
Target sequence (Q9H2X9 whole entry, looked up): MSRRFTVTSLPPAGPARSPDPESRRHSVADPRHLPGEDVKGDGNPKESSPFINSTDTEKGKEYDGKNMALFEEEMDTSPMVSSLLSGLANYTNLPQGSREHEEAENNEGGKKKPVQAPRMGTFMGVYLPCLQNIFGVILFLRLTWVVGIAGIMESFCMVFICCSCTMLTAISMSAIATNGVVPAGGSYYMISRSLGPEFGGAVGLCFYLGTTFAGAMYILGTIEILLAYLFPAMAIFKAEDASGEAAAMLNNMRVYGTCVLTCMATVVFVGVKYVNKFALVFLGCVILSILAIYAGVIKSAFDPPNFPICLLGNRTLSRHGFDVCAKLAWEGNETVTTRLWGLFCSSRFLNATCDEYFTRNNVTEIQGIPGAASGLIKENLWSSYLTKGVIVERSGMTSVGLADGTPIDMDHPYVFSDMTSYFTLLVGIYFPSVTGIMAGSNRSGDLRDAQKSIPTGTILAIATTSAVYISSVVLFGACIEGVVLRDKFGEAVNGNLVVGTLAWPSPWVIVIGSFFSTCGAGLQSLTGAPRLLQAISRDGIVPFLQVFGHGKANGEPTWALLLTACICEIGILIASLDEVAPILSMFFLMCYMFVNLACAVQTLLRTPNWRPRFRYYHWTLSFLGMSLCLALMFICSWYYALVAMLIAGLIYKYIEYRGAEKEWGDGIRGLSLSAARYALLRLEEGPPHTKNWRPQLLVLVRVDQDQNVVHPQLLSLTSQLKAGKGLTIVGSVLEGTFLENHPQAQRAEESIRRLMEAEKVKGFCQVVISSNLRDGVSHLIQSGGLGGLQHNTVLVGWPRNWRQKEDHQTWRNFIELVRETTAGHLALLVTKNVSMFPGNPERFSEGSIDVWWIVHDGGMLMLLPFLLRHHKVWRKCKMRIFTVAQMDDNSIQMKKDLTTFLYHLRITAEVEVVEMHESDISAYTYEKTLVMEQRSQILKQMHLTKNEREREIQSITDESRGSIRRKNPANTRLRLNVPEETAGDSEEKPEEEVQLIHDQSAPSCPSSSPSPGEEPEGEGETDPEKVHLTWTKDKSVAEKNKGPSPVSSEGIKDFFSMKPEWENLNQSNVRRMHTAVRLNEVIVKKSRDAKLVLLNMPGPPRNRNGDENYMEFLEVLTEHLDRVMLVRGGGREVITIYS
MT stabilizer: microtubule stabilizers in HeLa cells; HeLa tubulin immunostaining HCS, 24 h; share of cells brighter than vehicle mean+2SD; % tubulin-high responders, % at 10 µM; hit rate 0.83% among 200,000;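 active = plate Z-score above 3 for both tubulin-high and condensed-nucleus cell shares, with cell loss under 80%, at 10 µM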;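 note: anti alpha tubulin signal scored within the nucleus-defined area of each cell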
bCat nuc transl: alters nuclear translocation of beta-catenin in HeLa cells. nuclear translocation activity, % at 5 µM. AID 1665. hit rate 0.3% among 190,000. immunofluorescence imaging;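 active = nuclear translocation activity above 50% at 5 µM, with a well cell count of 50 or more; inconclusive = wells under 50 cells across six images, flagged as toxic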;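 note: per-cell ratio of nuclear to cytoplasmic median beta-catenin stain intensity; plate controls were DMSO negative control for no effect and GSK-3 inhibitor IX positive control for full effect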
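Assay system: human HeLa cells, native beta-catenin; doses: 5 µM primary, 0.02–20 µM confirmation; incubation: compound treatment 24 h, 37°C, 5% CO2; technique: fluorescence imaging of beta-catenin antibody stain plus DAPI; measure: % activation, nuclear-to-cytoplasmic median beta-catenin signal ratio per cell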
KCC2 sec1: KCC2 (human) modulation, secondary assay; shares compounds with Cl transport mod; HEK293-KCC2, thallium flux, FluoZin2 fluorescence; stronger effect = higher value; hit rate 15% among 3,700; AID 1713; normalised thallium flux (F/F0 slope) at 10 µM;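 active = thallium flux slope above the same plate's solvent-only control mean plus 3 SD; inconclusive = the two replicate wells disagree; inactive = no significant difference from solvent-only control wells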
KCC2 bumet counter: thallium flux despite bumetanide block in KCC2 cells, secondary assay 3; hit rate 49% among 3,700; HEK293-KCC2 + bumetanide/ouabain, thallium flux FluoZin2; stronger effect = higher value; normalized thallium flux at 10 µM; shares compounds with Cl transport mod; AID 1714;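 active = thallium entry rate above the same plate's blocked-transporter control wells by more than 3 SD; inconclusive = the two repeat wells disagree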;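 note: raw slope of fluorescence over initial fluorescence between 10 and 20 s after thallium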
KCC2 secondary2: confirmation of human KCC2 transport modulators. shares compounds with Cl transport mod. HEK293-KCC2, thallium flux FluoZin2 fluorescence; actives lie on both sides; F/F0 rise rate, 10–20 s post-thallium. normalized thallium flux at 10 µM. hit rate 23% among 3,700. AID 1715;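 active = thallium flux slope more than 3 SD above or below the plate's solvent-only control mean, mostly below; inconclusive = the two repeat wells disagreed; inactive = no significant shift from solvent-only controls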;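 note: raw slope with 0.1% DMSO as baseline and bumetanide as block control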
HEK counter1: parental HEK flux effect, counter-screen; thallium flux rate (normalised fluorescence) at 10 µM; shares compounds with Cl transport mod; hit rate 46% among 3,700; HEK293 parental cells, thallium flux FluoZin2, ouabain; baseline-ratio fluorescence slope, 10–20 s after thallium; AID 1716;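 active = thallium flux rate significantly above the same plate's solvent-only control wells, beyond their mean plus 3 SD; inconclusive = the two replicate wells gave conflicting results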
KCC2 retest ouab: confirmation of human KCC2 modulators with ouabain. HEK293-KCC2, thallium flux FluoZin2 fluorescence; bidirectional: low = inhibitor, high = activator. hit rate 48% among 3,700. raw Tl+ flux slope (below DMSO = inhibition, above = activation) at 10 µM. shares compounds with Cl transport mod. AID 1717;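 active = thallium flux slope beyond 3 SD from same-plate DMSO control mean in most replicates, usually higher, sometimes lower; inconclusive = repeat tests gave conflicting results; inactive = no significant difference from controls in most replicates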;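 note: slope of initial-normalized fluorescence between seconds 10 and 20 after thallium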
HEK counter2: parental HEK flux effect, counter-screen 2. shares compounds with Cl transport mod. HEK293 parental, thallium flux FluoZin-2 fluorescence slope. thallium flux slope at 10 µM. hit rate 33% among 3,700;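 active = thallium flux slope above the same plate's solvent-control mean plus 3 SD in both duplicate wells; inconclusive = duplicate wells that disagreed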;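 note: run without ouabain in cells lacking the KCC2 cotransporter; slope of fluorescence scaled to its starting value between 10 and 20 s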
Active calls of the source: *; ? = inconclusive; nt = no result shown.

SMILES | WT yeast gro inh | Pf gamet viab | Cl transport mod | MT stabilizer | bCat nuc transl | KCC2 sec1 | KCC2 bumet counter | KCC2 secondary2 | HEK counter1 | KCC2 retest ouab | HEK counter2
COc1ccc(/C=N/NC(=O)CN2CCSCC2)c(OC)c1 | 0 | nt | 0.12 | 2 | -4 | nt | nt | nt | nt | nt | nt
O=C(CSc1nnc(Cc2ccccc2)o1)N1CCCc2ccccc21 | 13 | nt | -6.1* | 8 | -3 | 0.0056 | 0.0038 | 0.021* | 0.0068 | 0.012* | ?
O=C(NN1CCOCC1)c1cccc(COc2cccc(Br)c2)c1 | -10 | -18 | 0.094 | 6 | -2 | nt | nt | nt | nt | nt | nt
COc1ccc(SC[C@H](C)CN2CC[C@H](C(C)(C)C)CCC2=O)cc1 | nt | 29 | nt | nt | nt | nt | nt | nt | nt | nt | nt
CN(C1CC(C)(C)NC(C)(C)C1)S(=O)(=O)CC12CCC(CC1=O)C2(C)C (stereo not given) | nt | 5 | 0.23 | nt | 0 | nt | nt | nt | nt | nt | nt
CNC(=S)NCc1ccc2[nH]c3c(c2c1)CCCC3 | 4 | -18 | -0.053 | 2 | 2 | nt | nt | nt | nt | nt | nt
CC(C)N(C(=O)CSc1nc2c([nH]1)c(=O)n(C)c(=O)n2C)c1ccccc1 | 3 | nt | -3.7* | 4 | -1 | 0.01 | 0.0064 | 0.03 | 0.0078 | 0.019 | 0.01
O=C1CNC(=S)N1c1nc2ccccc2s1 | nt | 21 | 5.3* | nt | 0 | 0.0069 | 0.01* | 0.031 | 0.011* | 0.021 | 0.012*
COc1cc2c(cc1OC)CN(CCC(C)c1ccc(Cl)cc1)CC2 (stereo not given) | nt | 15 | nt | nt | nt | nt | nt | nt | nt | nt | nt
N#Cc1nc(Cc2ccccc2)oc1NCc1ccccc1Cl | -1 | nt | -2.9* | 3 | -1 | 0.0075 | 0.0058 | 0.03 | 0.0057* | 0.016* | 0.0099
CC(=O)c1cc2c(cc1NS(=O)(=O)c1ccccc1C)OCO2 | -17 | -22 | 0.45 | 3 | 0 | nt | nt | nt | nt | nt | nt
O=C(Nc1cccnc1)Nc1ccc2c(c1)OCO2 | -14 | -17 | nt | 2 | 3 | 0.0094 | 0.0061 | 0.029 | 0.0076 | 0.021 | 0.0093
COc1cccc(-c2noc(-c3ccoc3C)n2)c1 | 14 | -5 | -0.0059 | 3 | -1 | nt | nt | nt | nt | nt | nt
O=[N+]([O-])c1cccc2c3c([nH]c12)CCCC3 | nt | 13 | 0.008 | nt | 0 | nt | nt | nt | nt | nt | nt
CCN(CC)c1ccc(/C=N/NC(=S)NC)c(O)c1 | 4 | -21 | 5.1* | 3 | 2 | 0.0091 | 0.013* | 0.031 | ? | 0.022 | 0.01
Cc1ccc(N=C2NC(=O)CC(C(=O)Nc3ccc4c(c3)OCO4)S2)cc1 (stereo not given) | 1 | -17 | -7.9e-05 | 5 | -1 | nt | nt | nt | nt | nt | nt
CCOC(=O)NC(=S)Nc1ccc(C(C)(C)C)cc1Br | nt | -17 | 49* | nt | -1 | 0.0075 | 0.046* | 0.042* | 0.046* | 0.052* | 0.022*
Cc1ccc(-c2csc(NC(=O)/C=C/c3ccco3)c2C(=O)O)cc1 | 13 | -1 | -4.4 | 3 | 0 | nt | nt | nt | nt | nt | nt
CN(C)CCN(CC1CCCN(Cc2ccccc2F)C1)C(=O)c1ccc(Cl)cc1 (stereo not given) | nt | -33 | nt | nt | nt | nt | nt | nt | nt | nt | nt
CC(=O)NCCOC(=O)Nc1cccnc1 | 3 | nt | 7.2* | 1 | -5 | 0.0059 | 0.005 | ? | ? | 0.019 | 0.01
C=CCn1c(Cc2cccs2)nnc1SCC(=O)c1ccc2ccccc2c1 | -4 | -6 | -5.9* | 3 | -1 | 0.0091 | ? | 0.027* | 0.0065 | 0.014* | 0.01
CC1CC(N(C(=O)c2ccco2)c2ccccc2)c2ccccc2N1C(=O)c1ccco1 (stereo not given) | 16 | 0 | -3.1 | 3 | -7 | nt | nt | nt | nt | nt | nt
Cc1[nH]n(-c2ccccc2)c(=O)c1C(=O)c1ccccc1 | nt | -9 | 4.4* | nt | -1 | 0.0056 | 0.0085* | 0.034 | 0.012* | 0.022 | 0.014*
CCOC(=O)c1c2c([nH]c(=S)c1C#N)CCCC2 | nt | 4 | 11* | nt | 1 | 0.011 | 0.011* | 0.033 | ? | ? | 0.012
COc1ccccc1NC(=S)N/N=C/c1cccc(C)c1 | 1 | -2 | 5.5* | 3 | 2 | 0.011 | 0.016* | 0.034 | 0.012* | 0.026 | 0.011
SMILES | WT yeast gro inh | Pf gamet viab | Cl transport mod | MT stabilizer | bCat nuc transl | KCC2 sec1 | KCC2 bumet counter | KCC2 secondary2 | HEK counter1 | KCC2 retest ouab | HEK counter2
Cc1ccc(C(=O)CSc2nnc(COc3cccc4cccnc34)o2)cc1 | -7 | 8 | -4* | 4 | 0 | ? | ? | ? | 0.0069 | 0.014 | 0.01
Cc1cc(NC(=O)CSc2nc(C(C)C)nc3ccccc23)no1 | -12 | 30 | -0.046 | 6 | 9 | nt | nt | nt | nt | nt | nt
C[N+](C)=C1SCC(C)(/C=N/O)S1 (stereo not given) | nt | 13 | 0.14 | nt | 0 | nt | nt | nt | nt | nt | nt
N=Nc1c(O)n(CC(=O)Nc2ccccc2)c2ccccc12 | nt | 8 | nt | nt | nt | nt | nt | nt | nt | nt | nt
N#Cc1nc(-c2cccc(Cl)c2)oc1NCc1cccnc1 | 10 | -3 | 1.7 | 3 | -5 | nt | nt | nt | nt | nt | nt
CC(=O)CCc1ccc(Oc2nc(-c3cccnc3)nc3ccccc23)cc1 | 4 | -9 | -0.67 | 3 | 5 | nt | nt | nt | nt | nt | nt
CC(C)Cc1cc(C(=O)Nc2sc3c(c2C#N)CCC3)no1 | 10 | nt | 4.8* | 2 | nt | 0.0064 | 0.017* | 0.033 | 0.017* | 0.027* | 0.014*
COC(=O)C1Sc2[nH]c(=O)sc2C(c2ccc(Cl)cc2)C1C(=O)OC (stereo not given) | 6 | nt | nt | 7 | nt | nt | nt | nt | nt | nt | nt
Cc1cccc(N=Nc2ccc(O)c3ncccc23)c1 | 65* | 16 | 15* | 5 | 2 | 0.01 | 0.034* | 0.03 | 0.033* | 0.049* | 0.012*
O=C(Nc1ccc(-c2nc3ccccc3[nH]2)cc1)c1ccccc1NS(=O)(=O)c1ccc(F)cc1 | -9 | nt | -4.6* | 4 | 1 | 0.0077 | 0.0042 | 0.029 | 0.0073 | 0.015* | 0.01
O=C(NC(=S)Nc1ccccc1[N+](=O)[O-])c1ccccc1 | nt | 10 | 18* | nt | 0 | 0.0076 | 0.037* | ? | 0.02* | 0.035* | 0.021*
Cc1nc(NC(C)c2ccccc2)c2c3c(sc2n1)CCC3 (stereo not given) | 32 | nt | -6.3* | 1 | nt | 0.0061 | 0.0042 | 0.03 | 0.0071 | 0.019 | 0.01
Cc1ccc(C)c(NC(=S)NNC(=O)c2ccc(Br)o2)c1 | -8 | nt | nt | 3 | nt | nt | nt | nt | nt | nt | nt
CCOC(=O)C(C(C)C)C(N)Cc1ccc(F)cc1 (stereo not given) | -1 | -9 | -0.13 | 2 | 0 | nt | nt | nt | nt | nt | nt
